Here are results for seven compounds from publication PMC4002123 (Journal of Medicinal Chemistry, 2014).

Data set [1] can be described thus: Mouse plasma concentrations after single oral dose. Type of data set: in vivo. To be noted: mice, single oral dose 5 mg/kg. In outline: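 Female C57BL/6 mice dosed once by oral gavage at 5 mg/kg, test compound dissolved in ethanol and given in PBS. Blood drawn from orbital sinus at 1, 3, 6 and 24 h after dosing. Each group of mice sampled only once.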
Data set [2] concerns MDA-MB-231 cells. In words: Antiproliferative assay. It is filed as cell-based, human. To be noted: read-out: growth inhibition IC50, MDA-MB-231; MDA-MB-231, 72 h. A digest of the protocol:
(§1)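 Seeded at 5 × 10^3 cells/well and grown 24 h. Medium then replaced with fresh medium holding test compound at a range of concentrations; DMSO below 0.25%. Incubated at 37 °C for 72 h. Resazurin added for 2 h, then fluorescence read at ex 560 / em 590 nm.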

The test system of a further data set is bovine brain tubulin. In words: Tubulin polymerization assay in vitro. The note with it: compared to vehicle. Type of data set: biochemical.
The test system of data set [3] is chick embryo chorioallantoic membrane. In words: Chick embryo chorioallantoic membrane. Type of data set: in vivo. To be noted: collagen plug with bFGF + VEGF (BV), scored 4 days after treatment. In outline:
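Fertilized chick eggs incubated 3 days at 37.5 °C, then shell-free in covered weighboats for 10 more days. Collagen onplants (2.1 mg/mL rat tail collagen, 10 ng/plug bFGF, 30 ng/plug VEGF) with or without test compound placed on CAM over nylon mesh; four per egg, at least three eggs. After 4 days, plugs on surviving embryos imaged and scored blind 0–3; means ± SEM.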

In data set [4] the test system is HeLa cells. Kind of data set: Antiproliferative assay. Type of data set: cell-based, human. The note with it: read-out: growth inhibition IC50, HeLa, 72 h. In outline:
as §1

In a further data set the test system is A549 cells. In words: Antiproliferative assay. Type of data set: cell-based, human. The note with it: read-out: growth inhibition IC50, A549; A549, 72 h. A digest of the protocol:
as §1

The subject of data set [5] is HeLa cells. Kind of data set: Immunofluorescence of interphase microtubules, HeLa. It is filed as cell-based, human. To be noted: 1 μM, 24 h. A digest of the protocol:
(§2)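 Cells grown on chamber slides and exposed to DMSO vehicle or test compound, then fixed in 3.7% formaldehyde and permeabilised for 4 min with 0.1% Triton X-100 in PBS. Blocked 1 h in PBS/1% BSA with calf serum. Stained with mouse anti-β-tubulin (1:200), then Alexa 488 goat anti-mouse (1:200) for 2 h at room temperature. Imaged by fluorescence microscopy.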

Data set [6] has as its system MDA-MB-231 cells. In words: Immunofluorescence of interphase microtubules, MDA-MB-231. The note with it: 1 μM, 24 h. Type of data set: cell-based, human. In outline:
as §2

Data set [7] deals with colchicine binding site of tubulin. In words: Competitive LC-MS/MS binding assay, colchicine binding site. To be noted: colchicine 1.2 μM, tubulin 1.3 mg/mL, 37 °C, 1 h; highest value reached.

Entries after “also recorded” stand apart in the source; their conditions may differ.

Turning to “2-Methoxy-5-(6-(3,4,5-trimethoxyphenyl)pyridine-2-yl)phenol [4t]”, in data set [1], the peak plasma concentration entry is reported as “lower peak concentrations than CA-4”. Also, the IC50 in the data set with MDA-MB-231 cells [2] stood at 0.069 ± 0.0028 µM; in the data set with HeLa cells [4], 0.0047 ± 0.0009 µM; in the data set on A549 cells it was 2.64 ± 0.38 µM. The “inhibition of tubulin polymerization” value in the data set with bovine brain tubulin (compound at 1 μM) is listed as “failed to inhibit tubulin polymerization”; in the data set with bovine brain tubulin (compound at 10 μM) it was 32%. Besides, the “inhibition of new vessel growth (angiogenesis score, scale 0-3)” value (shortened to “inhibition … (angiogenesis score, scale 0-3)”) in data set [3] was “inhibition of new vessel growth; also recorded: scored significantly lower than the positive control (BV)”.

For `COc1ccc(-c2cccc(-c3ccc(OC)cc3OC)n2)cc1` [4h, 2-(2,4-Dimethoxyphenyl)-6-(4-methoxyphenyl)pyridine], the “effect on interphase microtubule network” value with HeLa cells [5] and in the data set with MDA-MB-231 cells [6] was “dramatic reduction of the interphase microtubule network” throughout. Besides, in [1], the peak plasma concentration result is reported as “lower peak concentrations than CA-4”. The figures for the “inhibition of tubulin polymerization” value in the data set with bovine brain tubulin (compound at 1 μM) and in the data set on bovine brain tubulin (compound at 10 μM) were “failed to inhibit tubulin polymerization” and “remained ineffective against tubulin polymerization”, respectively. Also, the “inhibition … (angiogenesis score, scale 0-3)” value in data set [3] is on record as “inhibition of new vessel growth”.

For the compound “5-Bromo-2-(2,4-dimethoxyphenyl)pyridine [2f]”, the IC50 with MDA-MB-231 cells [2] was greater than 100 µM; in the data set on HeLa cells [4], greater than 25 µM; in the data set on A549 cells, greater than 100 µM.

As to `COc1ccc(-c2cccc(-c3ccc(OC)c(O)c3)n2)c(OC)c1` [4s, 5-(6-(2,4-Dimethoxyphenyl)pyridine-2-yl)-2-methoxyphenol], in [1], the “plasma concentration at 6 h” value is reported as “dropping rapidly” and the “plasma concentration at 24 h” value is recorded as “below detection limit”. The “inhibition of tubulin polymerization” value with bovine brain tubulin (compound at 1 μM) is “failed to inhibit tubulin polymerization”. Moreover, the “inhibition … (angiogenesis score, scale 0-3)” value in data set [3] is on record as “inhibition of new vessel growth; also recorded: scored significantly lower than the positive control (BV)”.

For “2-(2,4-Dimethoxyphenyl)-6-(2,5-dimethoxyphenyl)pyridine [4m]”, the IC50 in the data set with MDA-MB-231 cells [2] was 0.034 ± 0.004 µM; in the data set on HeLa cells [4] it was 0.034 ± 0.002 µM; with A549 cells it was 0.33 ± 0.01 µM.

In the case of `COc1ccc(/C=C\c2cc(OC)c(OC)c(OC)c2)cc1O` [CA-4, Combretastatin-A4, reference compound], the “effect on interphase microtubule network” value in the data set with HeLa cells [5] is “very similar loss of the microtubule network”. Further, the “effect on interphase microtubule network” value with MDA-MB-231 cells [6] is on record as “very similar loss of the microtubule network”. In [1], the “plasma concentration at 6 h” value is listed as “no longer detectable” and the “plasma concentration at 24 h” value is “no longer detectable”. In the data set with bovine brain tubulin (compound at 10 μM), the “inhibition of tubulin polymerization” value is on record as “nearly completely blocked tubulin polymerization”. Moreover, the “inhibition … (angiogenesis score, scale 0-3)” value in data set [3] is “inhibition of new vessel growth”. In addition, in data set [7], the “relative binding capacity, % of colchicine binding” value was determined as 78%.

Turning to “5-Bromo-2-(3,4,5-trimethoxyphenyl)pyridine [2e]”, the IC50 with MDA-MB-231 cells [2] is 12.05 ± 0.02 µM; with HeLa cells [4], 14 ± 0.3 µM; in the data set on A549 cells it was greater than 25 µM.

In general, IC50 refers to the concentration needed to halve the response being measured.
